How the values were obtained:
[1] = target: T1, Protein cereblon/Indoleamine 2,3-dioxygenase 1 (Homo sapiens, UniProt P14902+Q96SW2); test: (§1) PROTAC activity at CRBN/N-terminal HiBiT-tagged IDO1 (unknown origin) transfected in human U87 cells assessed as induction of IDO1 degradation pretreated with IFN-gamma for 24 hrs followed by compound addition and measured after 24 hrs by Nano-Glo HiBiT assay; type: cell-based
Outline: (§2)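 U87 cells carrying HiBiT knocked in by CRISPR/Cas9 at the IDO1 N-terminus, treated for 24 h. Degradation read as loss of luminescence. DC50 fitted from the lowest concentration up to maximal degradation, excluding hook-effect points; triplicate mean ± SD.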
Target sequence in this assay (P14902 whole entry): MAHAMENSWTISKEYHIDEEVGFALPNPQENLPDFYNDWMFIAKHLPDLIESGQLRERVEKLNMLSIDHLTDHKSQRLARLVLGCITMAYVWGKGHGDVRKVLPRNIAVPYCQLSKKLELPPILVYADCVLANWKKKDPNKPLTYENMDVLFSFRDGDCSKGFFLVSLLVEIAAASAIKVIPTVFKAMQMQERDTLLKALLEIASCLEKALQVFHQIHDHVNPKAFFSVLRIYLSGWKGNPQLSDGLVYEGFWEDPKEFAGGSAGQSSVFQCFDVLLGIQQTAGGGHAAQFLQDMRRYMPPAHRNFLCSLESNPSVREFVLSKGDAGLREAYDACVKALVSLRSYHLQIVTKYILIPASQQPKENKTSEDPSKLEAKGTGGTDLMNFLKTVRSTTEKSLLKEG
Target sequence in this assay (Q96SW2 whole entry): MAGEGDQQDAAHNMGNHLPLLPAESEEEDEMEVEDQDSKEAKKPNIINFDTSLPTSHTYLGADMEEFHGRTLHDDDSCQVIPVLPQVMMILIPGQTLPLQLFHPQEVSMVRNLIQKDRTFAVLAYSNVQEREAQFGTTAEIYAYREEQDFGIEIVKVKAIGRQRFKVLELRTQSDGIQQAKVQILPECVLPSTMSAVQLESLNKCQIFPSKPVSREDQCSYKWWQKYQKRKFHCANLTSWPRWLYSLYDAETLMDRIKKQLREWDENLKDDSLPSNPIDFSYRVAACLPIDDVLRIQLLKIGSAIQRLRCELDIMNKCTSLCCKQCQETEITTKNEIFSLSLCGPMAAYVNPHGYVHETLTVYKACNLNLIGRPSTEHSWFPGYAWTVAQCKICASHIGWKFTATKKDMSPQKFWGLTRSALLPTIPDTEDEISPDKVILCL

[2] = target: T1, Protein cereblon/Indoleamine 2,3-dioxygenase 1; test: as §1, with “degradation by measuring maximum efficacy” for “degradation”, “assay relative to control” for “assay”; type: cell-based; outline: as §2
Target sequence in this assay (P14902 whole entry, looked up): as the sequence (P14902 whole entry) above
Target sequence in this assay (Q96SW2 whole entry, looked up): as the sequence (Q96SW2 whole entry) above

Compound | DC50 [1] | Emax [2]
C[C@@H](C(=O)Nc1ccc(Cl)c(OC2CCN(C(=O)CN3CCC(CN4CCN(c5ccc6c(c5)C(=O)N(C5CCC(=O)NC5=O)C6=O)CC4)CC3)CC2)c1)[C@H]1CC[C@@H](c2ccnc3ccc(F)cc32)CC1 (stereo not given in full) | 0.008 µM | 48%
C[C@@H](C(=O)Nc1ccc(Cl)c(OC2CCN(C(=O)CN3CCC(CN4CCN(c5cccc6c5C(=O)N(C5CCC(=O)NC5=O)C6=O)CC4)CC3)CC2)c1)[C@H]1CC[C@@H](c2ccnc3ccc(F)cc32)CC1 (stereo not given in full) | > 10 µM | < 10%
C[C@@H](C(=O)Nc1ccc(OC2CCN(C(=O)CCOCCN3CCN(c4cccc5c4C(=O)N(C4CCC(=O)NC4=O)C5=O)CC3)CC2)cc1)[C@H]1CC[C@@H](c2ccnc3ccc(F)cc32)CC1 (stereo not given in full) | > 10 µM | < 10%
C[C@@H](C(=O)Nc1ccc(OC2CCN(C(=O)CN3CCC(CN4CCN(c5cccc6c5C(=O)N(C5CCC(=O)NC5=O)C6=O)CC4)CC3)CC2)cc1)[C@H]1CC[C@@H](c2ccnc3ccc(F)cc32)CC1 (stereo not given in full) | > 10 µM | < 10%
C[C@@H](C(=O)Nc1ccc(Cl)c(OC2CCN(C(=O)CCOCCOCCNc3ccc4c(c3)C(=O)N(C3CCC(=O)NC3=O)C4=O)CC2)c1)[C@H]1CC[C@@H](c2ccnc3ccc(F)cc32)CC1 (stereo not given in full) | > 10 µM | < 10%
C[C@@H](C(=O)Nc1ccc(OC2CCN(C(=O)CCOCCOCCNc3ccc4c(c3)C(=O)N(C3CCC(=O)NC3=O)C4=O)CC2)cc1)[C@H]1CC[C@@H](c2ccnc3ccc(F)cc32)CC1 (stereo not given in full) | > 10 µM | < 10%
C[C@@H](C(=O)Nc1ccc(OC2CCN(C(=O)CCOCCN3CCN(c4ccc5c(c4)C(=O)N(C4CCC(=O)NC4=O)C5=O)CC3)CC2)cc1)[C@H]1CC[C@@H](c2ccnc3ccc(F)cc32)CC1 (stereo not given in full) | > 10 µM | < 10%
C[C@@H](C(=O)Nc1cccc(OC2CCN(C(=O)CCN3CCN(c4ccc5c(c4)C(=O)N(C4CCC(=O)NC4=O)C5=O)CC3)CC2)c1)[C@H]1CC[C@@H](c2ccnc3ccc(F)cc32)CC1 (stereo not given in full) | > 10 µM | < 10%
C[C@@H](C(=O)Nc1cccc(OC2CCN(C(=O)CN3CCN(c4ccc5c(c4)C(=O)N(C4CCC(=O)NC4=O)C5=O)CC3)CC2)c1)[C@H]1CC[C@@H](c2ccnc3ccc(F)cc32)CC1 (stereo not given in full) | > 10 µM | < 10%
C[C@@H](C(=O)Nc1ccc(Cl)c(OC2CCN(C(=O)CN3CCC(N4CCN(c5ccc6c(c5)C(=O)N(C5CCC(=O)NC5=O)C6=O)CC4)CC3)CC2)c1)[C@H]1CC[C@@H](c2ccnc3ccc(F)cc32)CC1 (stereo not given in full) | 0.007 µM | 51%
C[C@@H](C(=O)Nc1ccc(OC2CCN(C(=O)CN3CCC(CN4CCN(c5ccc6c(c5)C(=O)N(C5CCC(=O)NC5=O)C6=O)CC4)CC3)CC2)cc1)[C@H]1CC[C@@H](c2ccnc3ccc(F)cc32)CC1 (stereo not given in full) | 0.34 µM | 26%
C[C@@H](C(=O)Nc1ccc(OC2CCN(C(=O)CN3CCC(N4CCN(c5ccc6c(c5)C(=O)N(C5CCC(=O)NC5=O)C6=O)CC4)CC3)CC2)cc1)[C@H]1CC[C@@H](c2ccnc3ccc(F)cc32)CC1 (stereo not given in full) | 0.034 µM | 21%
C[C@@H](C(=O)Nc1ccc(Cl)c(OC2CCN(C(=O)CCOCCN3CCN(c4cccc5c4C(=O)N(C4CCC(=O)NC4=O)C5=O)CC3)CC2)c1)[C@H]1CC[C@@H](c2ccnc3ccc(F)cc32)CC1 (stereo not given in full) | > 10 µM | < 10%
C[C@@H](C(=O)Nc1ccc(Cl)c(OC2CCN(C(=O)CCOCCN3CCN(c4ccc5c(c4)C(=O)N(C4CCC(=O)NC4=O)C5=O)CC3)CC2)c1)[C@H]1CC[C@@H](c2ccnc3ccc(F)cc32)CC1 (stereo not given in full) | > 10 µM | < 10%
C[C@@H](C(=O)Nc1ccc(Cl)c(OC2CCN(C(=O)CCOCCOCCNc3cccc4c3C(=O)N(C3CCC(=O)NC3=O)C4=O)CC2)c1)[C@H]1CC[C@@H](c2ccnc3ccc(F)cc32)CC1 (stereo not given in full) | > 10 µM | < 10%
